Results published in ChEMBL document CHEMBL1158040, “Biological activities and 3D QSAR studies of a series of Delisea pulchra (cf. fimbriata) derived natural products” (J Nat Prod, 2006).
Values after ≈ are worked out from the molar mass of the structure shown. Active and inactive are the calls of the source. The calls are words filed in the database; no cut-off is given here.

Assays:
Monocyte [1] = test: Inhibition of LPS-stimulated IL1 production in human monocytes; assay type: functional, cell-based
Escherichia coli [2] = test: Antimicrobial activity against Escherichia coli at 10 ug; assay type: functional, organism-based
Method in brief: (§1)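 Direct bioautography: each compound is spotted onto TLC plates and the solvent evaporated. The test organism is then grown directly on the plate. Growth inhibition is scored at the spot as active (+) or very active (++). Where a number is given, it is the radius in mm of the inhibition zone around the spot.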

Plasmodium falciparum = test: Antimalarial activity against chloroquine-sensitive Plasmodium falciparum D6 at 10 ug/ml; assay type: functional
Bacillus subtilis [3] = test: Antimicrobial activity against Bacillus subtilis at 5 ug; assay type: functional, organism-based; method in brief: as §1
Escherichia coli [4] = test: Antimicrobial activity against Escherichia coli at 0.1 ug; assay type: functional, organism-based; method in brief: as §1
Penicillium oxalicum [5] = test: Antimicrobial activity against Penicillium oxalicum at 0.01 ug; assay type: functional; method in brief: as §1
Bacillus subtilis [6] = test: Antimicrobial activity against Bacillus subtilis at 10 ug; assay type: functional, organism-based; method in brief: as §1
Micrococcus luteus [7] = test: Antimicrobial activity against Micrococcus luteus at 5 ug; assay type: functional, organism-based; method in brief: as §1
Bacillus subtilis [8] = test: Antimicrobial activity against Bacillus subtilis at 1 ug; assay type: functional, organism-based; method in brief: as §1
Micrococcus luteus [9] = test: Antimicrobial activity against Micrococcus luteus at 0.1 ug; assay type: functional, organism-based; method in brief: as §1
Escherichia coli [10] = test: Antimicrobial activity against Escherichia coli at 1 ug; assay type: functional, organism-based; method in brief: as §1
KB [11] = test: Cytotoxicity against human KB cells; assay type: functional; settings: read-out: ED50 (the source's name)
Micrococcus luteus [12] = test: Antimicrobial activity against Micrococcus luteus at 10 ug; assay type: functional, organism-based; method in brief: as §1
KB [13] = test: Cytotoxicity against vinblastine-sensitive human KB cells; assay type: functional; settings: read-out: ED50 (the source's name)
Penicillium oxalicum [14] = test: Antimicrobial activity against Penicillium oxalicum at 10 ug; assay type: functional; method in brief: as §1
Lu1 = test: Cytotoxicity against human Lu1 cells; assay type: functional; settings: read-out: ED50 (the source's name)
[15] = target: Human immunodeficiency virus type 1 reverse transcriptase (Human immunodeficiency virus 1) (UniProt Q72547); test: Inhibition of HIV1 RT at 200 uM
Method in brief: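 HIV-1 reverse transcriptase inhibition was measured in an ELISA-based system.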

Penicillium oxalicum [16] = test: Antimicrobial activity against Penicillium oxalicum at 5 ug; assay type: functional; method in brief: as §1
Penicillium oxalicum [17] = test: Antimicrobial activity against Penicillium oxalicum at 0.1 ug; assay type: functional; method in brief: as §1
[18] = test system: Mycobacterium tuberculosis; test: Antimycobacterial activity against Mycobacterium tuberculosis at 128 uM; assay type: functional, organism-based
Micrococcus luteus [19] = test: Antimicrobial activity against Micrococcus luteus at 1 ug; assay type: functional, organism-based; method in brief: as §1
Mycobacterium avium = test: Antimycobacterial activity against Mycobacterium avium at 128 uM; assay type: functional, organism-based
Monocyte [20] = test: Inhibition of IL1 biosynthesis in human monocytes; assay type: functional, cell-based
KB [21] = test: Cytotoxicity against vinblastine-resistant human KB cells; assay type: functional; settings: read-out: ED50 (the source's name)
Method in brief: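 The vinblastine-resistant KB-V1 line was tested both with and without added vinblastine in the cultured tumour-cell cytotoxicity panel. Results are reported as ED50.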

[22] = Inhibition of PKC
Escherichia coli [23] = test: Antimicrobial activity against Escherichia coli at 5 ug; assay type: functional, organism-based; method in brief: as §1
LNCaP = test: Cytotoxicity against human LNCAP cells; assay type: functional; settings: read-out: ED50 (the source's name)
ZR-75-1 = test: Cytotoxicity against human ZR-75-1 cells; assay type: functional; settings: read-out: ED50 (the source's name)
Penicillium oxalicum [24] = test: Antimicrobial activity against Penicillium oxalicum at 1 ug; assay type: functional; method in brief: as §1
Bacillus subtilis [25] = test: Antimicrobial activity against Bacillus subtilis at 0.1 ug; assay type: functional, organism-based; method in brief: as §1

| Structure (SMILES) | Activity (Escherichia coli [2]) | Activity (Plasmodium falciparum) | Activity (Bacillus subtilis [3]) | Activity (Escherichia coli [4]) | Activity (Bacillus subtilis [6]) | Activity (Micrococcus luteus [7]) | Activity (Bacillus subtilis [8]) | Activity (Micrococcus luteus [9]) | Activity (Escherichia coli [10]) | EC50 (KB [11]) | Activity (Micrococcus luteus [12]) | EC50 (KB [13]) | EC50 (Lu1) | Activity [15] | Activity [18] | Activity (Micrococcus luteus [19]) | IC50 (Mycobacterium avium) | EC50 (KB [21]) | Activity (Escherichia coli [23]) | EC50 (LNCaP) | further results |
| --- | --- | --- | --- | --- | --- | --- | --- | --- | --- | --- | --- | --- | --- | --- | --- | --- | --- | --- | --- | --- | --- |
| CCC[C@@H](OC(C)=O)C1=C(Br)/C(=C/Br)OC1=O | Active | >50% | Active | inactive | Active | Active | Active | inactive | inactive | 0.8 mg/L (≈ 2.17 µM) | Active | 2.1 mg/L (≈ 5.71 µM) | 1.7 mg/L (≈ 4.62 µM) | inactive | inactive | Active | 350 µM | 1 mg/L (≈ 2.72 µM) | inactive | 0.5 mg/L (≈ 1.36 µM) | IC50 (Monocyte [1]): 1.3 µM; Activity (Penicillium oxalicum [5]): inactive; zone of inhibition at 10 µg/disc (Penicillium oxalicum [14]; read-out: IZ): 16 mm; zone of inhibition at 5 µg/disc (Penicillium oxalicum [16]; read-out: IZ): 15 mm; zone of inhibition at 0.1 µg/disc (Penicillium oxalicum [17]; read-out: IZ): 7 mm; IC50 (Monocyte [20]): 3 µM; IC50 [22]: 67 µM; EC50 (ZR-75-1): 1.6 mg/L (≈ 4.35 µM); zone of inhibition at 1 µg/disc (Penicillium oxalicum [24]; read-out: IZ): 11 mm |
| CCC[C@@H](OC(C)=O)C1=C(Br)[C@@](CI)(OC)OC1=O | inactive | >50% | inactive | inactive | inactive | Active | inactive | inactive | inactive | 2.4 mg/L (≈ 5.37 µM) | Active | 4.1 mg/L (≈ 9.17 µM) | > 20 mg/L | inactive | inactive | inactive | 350 µM | 7.1 mg/L (≈ 15.9 µM) | inactive | 12.9 mg/L (≈ 28.9 µM) | Activity (Penicillium oxalicum [14]): inactive; Activity (Penicillium oxalicum [16]): inactive; Activity (Penicillium oxalicum [17]): inactive; Activity (Bacillus subtilis [25]): inactive; EC50 (ZR-75-1): 7.9 mg/L (≈ 17.7 µM); Activity (Penicillium oxalicum [24]): inactive |
